Assay results: ChEMBL document CHEMBL3875220, “Development of new inhibitors for N-acylethanolamine-hydrolyzing acid amidase as promising tool against bladder cancer” (Bioorg Med Chem, 2017)
Active and inactive are the calls of the source. The calls are words filed in the database; no cut-off is given here.

Columns and labels:
[1] = biological target: T1, N-acylethanolamine-hydrolyzing acid amidase (Homo sapiens) (UniProt Q02083); assay: Inhibition of recombinant human NAAA at 5 to 100 uM using PAMCA as substrate preincubated for 30 mins followed by substrate addition measured every 3 mins for 5 hrs by fluorescence HTS method
T1 sequence (whole entry): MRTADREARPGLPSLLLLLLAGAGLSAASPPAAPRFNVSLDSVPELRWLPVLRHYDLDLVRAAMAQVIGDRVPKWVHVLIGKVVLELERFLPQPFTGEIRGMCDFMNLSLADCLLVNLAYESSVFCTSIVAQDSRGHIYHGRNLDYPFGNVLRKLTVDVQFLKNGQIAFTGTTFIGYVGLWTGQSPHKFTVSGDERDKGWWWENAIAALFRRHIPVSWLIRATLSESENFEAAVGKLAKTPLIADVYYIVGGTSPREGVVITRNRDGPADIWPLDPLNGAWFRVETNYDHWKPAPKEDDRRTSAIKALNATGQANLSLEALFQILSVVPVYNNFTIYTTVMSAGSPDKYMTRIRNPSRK
Outline: (§1)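 Human recombinant NAAA (25 ng, purity >95%) was used in 100 mM sodium acetate buffer and preincubated with inhibitor in DMSO for 30 min at room temperature. PAMCA was then added to a final 10 µM. Released 7-amino-4-methylcoumarin fluorescence was read at 460 nm every 3 min. […] Linearity was checked at 5–100 µM over 5 h.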

[2] = Antiproliferative activity against human 5637 cells after 72 hrs by MTT assay; type: functional, cell-based; settings: Homo sapiens, 5637, 72 h
Outline: (§2)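 Human bladder cancer cells were kept in RPMI 1640 with 10% FBS and penicillin/streptomycin at 37 °C, 5% CO₂. They were seeded at 5 × 10³ cells/well and exposed to serial log dilutions from 100 to 0.1 µM for 72 h, with DMSO for controls. Read-out was MTT, with formazan dissolved in DMSO and read at 570 nm. IC50 was the concentration inhibiting 50% relative to untreated controls. Three or more experiments in triplicate; mean ± SD.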

[3] = biological target: T2, N-acylethanolamine-hydrolyzing acid amidase (Homo sapiens, UniProt Q02083); assay: (§3) Inhibition of recombinant human NAAA using PAMCA as substrate preincubated for 30 mins followed by substrate addition measured every 3 mins for 2.5 hrs by fluorescence HTS method; outline: as §1
T2 sequence (Q02083 whole entry): T1 sequence (whole entry)

[4] = biological target: T1, N-acylethanolamine-hydrolyzing acid amidase (Homo sapiens); assay: Competitive inhibition of recombinant human NAAA at 100 uM in presence of varying levels of PAMCA as substrate preincubated for 30 mins followed by substrate addition measured every 3 mins for 2.5 hrs by Lineweaver-Burk plot analysis
Outline: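 Human recombinant NAAA was used with PAMCA as substrate at varying concentrations, using the fluorescence assay in acetate buffer. Vmax and KM were derived from Michaelis–Menten fits, and inhibition mode was assigned from Lineweaver–Burk plots of 1/V against 1/[PAMCA].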

[5] = Antiproliferative activity against human RT4 cells after 72 hrs by MTT assay; type: functional, cell-based; settings: RT-4, 72 h; outline: as §2
[6] = Antiproliferative activity against human RT112 cells after 72 hrs by MTT assay; type: functional, cell-based; settings: RT-112, 72 h; outline: as §2
[7] = biological target: T1, N-acylethanolamine-hydrolyzing acid amidase (Homo sapiens); assay: Reversible inhibition of recombinant human NAAA at 50 to 100 uM preincubated for 20 mins followed by 20-fold dilution and PAMCA substrate addition by fluorescence HTS method
Outline: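 Reversibility test: human recombinant NAAA was incubated with inhibitor at 50 or 100 µM final for 20 min. The mixture was diluted twenty-fold and fresh inhibitor added (2.5–50 µM for the 50 µM series, 5–100 for the 100 µM series). The reaction was started with PAMCA and fluorescence was read. Activity was compared between the paired conditions.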

[8] = biological target: T1, N-acylethanolamine-hydrolyzing acid amidase (Homo sapiens); assay: as §3; outline: as §1
[9] = (§4) Anti-migratory activity against human RT112 cells at 40 nM after 24 hrs by wound healing assay relative to control; type: functional, RT-112
Outline: (§5)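 RT112 cells seeded at 5 × 10⁵ cells/well to give a sub-confluent monolayer, then scratched (~1 mm wide). Debris was removed and medium replaced with medium containing inhibitor at 40 nM, with DMSO only for controls. Phase-contrast images were taken at 0 and 24 h. Wound closure was calculated as the initial wound area minus the cell-free area remaining at 24 h. Three or more experiments in triplicate; mean ± SD; Student's t-test.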

[10] = biological target: T1, N-acylethanolamine-hydrolyzing acid amidase (Homo sapiens); assay: Inhibition of NAAA in human RT112 cells assessed as increase in N-stearoylethanolamide level at 40 uM after 24 hrs by HPLC-MS/MS analysis; type: cell-based; settings: RT-112
Outline: (§6)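 RT112 cells were treated with 40 µM inhibitor for 24 h. Cells and supernatant were pooled (1 ml) and spiked with d4-SEA and d4-LNEA internal standards. Protein was precipitated with cold acetone, and the supernatant was purified by SPE and stored at −80 °C. NAEs were quantified by LC-TripleTOF MS and reported in ng/ml as mean ± SD.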

HT-1376 = assay: Antiproliferative activity against human HT-1376 cells after 72 hrs by MTT assay; type: functional, cell-based; settings: HT-1376, 72 h; outline: as §2
[11] = biological target: T1, N-acylethanolamine-hydrolyzing acid amidase (Homo sapiens); assay: Inhibition of NAAA in human RT112 cells assessed as increase in N-oleoylethanolamide level at 40 uM after 24 hrs by HPLC-MS/MS analysis; type: cell-based; settings: RT-112; outline: as §6
[12] = biological target: T1, N-acylethanolamine-hydrolyzing acid amidase (Homo sapiens); assay: Inhibition of NAAA in human RT112 cells assessed as increase in N-palmitoylethanolamide level at 40 uM after 24 hrs by HPLC-MS/MS analysis; type: cell-based; settings: RT-112; outline: as §6
RT-112 = assay: as §4; type: functional; outline: as §5

What does the source list for `CCCCCCCCCCCCCCCCNC(=O)c1ccccc1`?
inhibition [1]: Active; IC50 [2]: 45 µM; IC50 [3]: 45 µM

Which results are given for `CCCCCCCCCCCCCCCCNC(=O)[C@H](O)c1ccccc1`?
inhibition [4]: Active; IC50 [5]: 3.5 µM; IC50 [6]: 28.3 µM; IC50 [2]: 25 µM; inhibition [7]: Active; IC50 [3]: 20 µM; inhibition [8]: Dose-dependent effect

For `CCCCCCCCCCCCCCCCNC(=O)c1ccccc1O`, which Activity [9] is on record?
The Activity was 50%.

What about the inhibition [10] of the same compound?
The inhibition was “Active”.

What about the inhibition [4] of the same compound?
Its inhibition is “Active”.

What about the IC50 [5] of the same compound?
The IC50 was 63.3 µM.

And the IC50 [6]?
Its IC50 is 5.75 µM.

And the IC50 [2]?
The IC50 was 11.2 µM.

And the IC50 (HT-1376)?
Its IC50 is 10.2 µM.

And the inhibition [11]?
Its inhibition is “Active”.

What about the inhibition [12] of the same compound?
The inhibition was “Active”.

What about the IC50 [3] of the same compound?
The IC50 was 11 µM.

What about the inhibition [8] of the same compound?
Its inhibition is “Dose-dependent effect”.

What does the source list for `CCCCCCCCCCCCCCCCNC(=O)c1ccncc1`?
IC50 [5]: 41.7 µM; IC50 [6]: 76.2 µM; IC50 [2]: 51.2 µM; IC50 [3]: 98 µM; inhibition [8]: Dose-dependent effect

For `CCCCCCCCCCCCCCCNC(=O)CCO`, which Activity (RT-112) is on record?
Its Activity is “Active”.

What about the inhibition [10] of the same compound?
The inhibition was “Active”.

And the inhibition [4]?
Its inhibition is “Active”.

What about the IC50 [6] of the same compound?
The IC50 was 58.3 µM.

And the inhibition [1]?
The inhibition was “Active”.

What about the IC50 [2] of the same compound?
Its IC50 is 40 µM.

And the inhibition [7]?
The inhibition was “Active”.

What about the inhibition [11] of the same compound?
Its inhibition is “Active”.

What about the inhibition [12] of the same compound?
Its inhibition is “Active”.

And the IC50 [3]?
The IC50 was 34 µM.

With `CCCCCCCCCCCCCCCNC(=O)c1ccc2ccccc2c1` as the compound, how does the IC50 [3] read?
Its IC50 is over 100 µM.

Which results are given for `CCCCCCCCCCCCCCCCNC(=O)c1cc(O)ccc1O`?
Activity [9]: 80%; inhibition [10]: Active; inhibition [4]: Active; IC50 [6]: 7 µM; IC50 [2]: 7.25 µM; IC50 (HT-1376): 9.5 µM; inhibition [11]: Active; inhibition [12]: Active; IC50 [3]: 38 µM; inhibition [8]: Dose-dependent effect

Which IC50 [5] does the source give for `CCCCCCCCCCCCCCCCNC(=O)[C@@H](O)c1ccccc1` here?
Its IC50 is over 100 µM.

What about the IC50 [6] of the same compound?
The IC50 was 25 µM.

And the IC50 [2]?
The IC50 was 18.8 µM.

And the IC50 [3]?
The IC50 was 78 µM.

And the inhibition [8]?
Its inhibition is “Dose-dependent effect”.
